Converted amounts (≈) assume the structure as drawn.
Columns and labels:
[1] = test system: Mycobacterium tuberculosis; assay: Antitubercular activity against Mycobacterium tuberculosis; format: functional
Method in brief: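 Whole-cell assay against replicating Mtb, scored as MIC99 in μM. Run multiple times in two independent laboratories, with discrepant results repeated until concordant. Values are averages of multiple measurements ± SD.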

[2] = test system: Mycobacterium tuberculosis; assay: Bactericidal activity against Mycobacterium tuberculosis assessed as minimum concentration required for anaerobicidal activity; format: functional
Method in brief: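 Minimum anaerobicidal concentration (μM) against non-replicating Mtb. Run multiple times in two independent laboratories, with discrepant results repeated until concordant. Values are averages of multiple measurements ± SD.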

[3] = Solubility of the compound at pH 6.8; format: physicochemical; details: buffer
Liver [4] = assay: Intrinsic clearance in mouse liver microsome at 5 mg/kg, iv after 24 hrs by LC/MS/MS analysis; format: ADME; details: microsomes
Liver [5] = assay: Half life in mouse liver microsome at 5 mg/kg, iv after 24 hrs by LC/MS/MS analysis; format: ADME; details: microsomes
[6] = Elimination half life in mouse at 5 mg/kg, iv by LC/MS/MS analysis; format: ADME, organism-based; set-up: dose 5 mg/kg, route intravenous; details: in vivo, read-out: beta t1/2 (converted)
Method in brief: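 Single intravenous dose of 5mg/kg, using the supernatant of a centrifuged formulation. Blood was sampled at time points from 1min to 24h after dosing. Plasma was extracted and analysed by LC/MS/MS. Pharmacokinetic parameters, including elimination half-life, came from non-compartmental analysis.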

| Structure (SMILES) | MIC99 [1] [µM] | Activity [2] [µM] | solubility [3] [µg/mL] | CL (Liver [4]) [µL/min/mg] | t1/2 (Liver [5]) [min] | half-life [6] [min] | solubility ([3]; read-out: solubility) [µg/mL] |
| --- | --- | --- | --- | --- | --- | --- | --- |
| O=[N+]([O-])c1cn2c(n1)OC[C@@H](NC(c1ccc(OC(F)(F)F)cc1)c1ncco1)C2 (mixture of isomers) | 0.4 | 7.8 |  |  |  |  |  |
| O=[N+]([O-])c1cn2c(n1)OC[C@@H](OCc1ccc(OC(F)(F)F)c(F)c1)C2 | 0.17 (≈ 0.0641 µg/mL) | 7.5 |  |  |  |  |  |
| O=C(c1cccc(Cl)c1)N(Cc1ccc(OC(F)(F)F)cc1)[C@@H]1COc2nc([N+](=O)[O-])cn2C1 | 7.5 (≈ 3.73 µg/mL) | 21 |  |  |  |  |  |
| O=[N+]([O-])c1cn2c(n1)OC[C@@H](NCc1ccc(OC(F)(F)F)cc1OC1CC1)C2 | 0.06 (≈ 0.0249 µg/mL) | 2 | 11 (≈ 26.5 µM) | 150.7 | 9.2 |  |  |
| O=[N+]([O-])c1cn2c(n1)OC[C@@H](NCc1ccc(OC(F)(F)F)cc1N1CCCCC1)C2 | 0.21 (≈ 0.0927 µg/mL) | 11 |  |  |  |  |  |
| O=[N+]([O-])c1cn2c(n1)OC[C@@H](NCc1ccc(OC(F)(F)F)cc1Br)C2 | 0.09 (≈ 0.0393 µg/mL) | 2 |  |  |  |  |  |
| CCNC(=O)N(Cc1ccc(OC(F)(F)F)cc1)[C@@H]1COc2nc([N+](=O)[O-])cn2C1 | 17 (≈ 7.3 µg/mL) | 69 |  |  |  |  |  |
| NC(=O)C(N[C@@H]1COc2nc([N+](=O)[O-])cn2C1)c1ccc(OC(F)(F)F)cc1 (mixture of isomers) | 0.41 | 30 |  |  |  |  |  |
| O=[N+]([O-])c1cn2c(n1)OC[C@@H](OCc1ccc(OC(F)(F)F)cc1)C2 [PRETOMANID] | 0.63 (≈ 0.226 µg/mL) | 8.8 |  |  |  |  |  |
| O=[N+]([O-])c1cn2c(n1)OC[C@@H](NCc1ccc(OC(F)(F)F)cc1F)C2 | 0.12 (≈ 0.0452 µg/mL) | 2.5 | 72 (≈ 191 µM) | 95.6 | 14.5 |  |  |
| O=[N+]([O-])c1cn2c(n1)OC[C@@H](NC(c1ccc(OC(F)(F)F)cc1)c1ncc[nH]1)C2 (mixture of isomers) | 0.52 | 17 |  |  |  |  |  |
| COC(=O)c1cc(CN[C@@H]2COc3nc([N+](=O)[O-])cn3C2)ccc1OC(F)(F)F | 0.14 (≈ 0.0583 µg/mL) | 11 |  |  |  |  |  |
| CCC(N[C@@H]1COc2nc([N+](=O)[O-])cn2C1)c1ccc(OC(F)(F)F)cc1 (mixture of isomers) | 0.36 | 3.1 |  |  |  |  |  |
| O=CN(Cc1ccc(OC(F)(F)F)cc1)[C@@H]1COc2nc([N+](=O)[O-])cn2C1 | 0.79 (≈ 0.305 µg/mL) | 12.5 |  |  |  |  |  |
| O=[N+]([O-])c1cn2c(n1)OC[C@@H](NCc1ccc(OC(F)(F)F)c(Cl)c1)C2 | 0.12 (≈ 0.0471 µg/mL) | 4.2 |  | 103.4 | 13.4 | 258 |  |
| CN1CCN(c2cc(OC(F)(F)F)ccc2CN[C@@H]2COc3nc([N+](=O)[O-])cn3C2)CC1 | 2.2 (≈ 1 µg/mL) | 33 |  |  |  |  |  |
| CCCCC(N[C@@H]1COc2nc([N+](=O)[O-])cn2C1)c1ccc(OC(F)(F)F)cc1 (mixture of isomers) | 0.15 | 4.4 |  |  |  |  |  |
| CCCN(Cc1ccc(OC(F)(F)F)cc1)[C@@H]1COc2nc([N+](=O)[O-])cn2C1 | 0.11 (≈ 0.044 µg/mL) | 3.8 | < 2 | 407 | 3.4 |  |  |
| O=[N+]([O-])c1cn2c(n1)OC[C@@H](NCc1ccc(OC(F)(F)F)cc1OCC1CC1)C2 | 0.1 (≈ 0.0428 µg/mL) | 4.2 | 6 (≈ 14 µM) | 866.3 | 1.6 |  |  |
| O=C(c1ccc(Cl)cc1)N(Cc1ccc(OC(F)(F)F)cc1)[C@@H]1COc2nc([N+](=O)[O-])cn2C1 | 1.3 (≈ 0.646 µg/mL) | 7.8 |  |  |  |  |  |
| CC(=O)N(Cc1ccc(OC(F)(F)F)cc1)[C@@H]1COc2nc([N+](=O)[O-])cn2C1 | 50 (≈ 20 µg/mL) | >50 |  |  |  |  |  |
| CC(N[C@@H]1COc2nc([N+](=O)[O-])cn2C1)c1ccc(OC(F)(F)F)cc1 (mixture of isomers) | 0.44 | 5.6 |  |  |  |  |  |

| Structure (SMILES) | MIC99 [1] [µM] | Activity [2] [µM] | solubility [3] [µg/mL] | CL (Liver [4]) [µL/min/mg] | t1/2 (Liver [5]) [min] | half-life [6] [min] | solubility ([3]; read-out: solubility) [µg/mL] |
| --- | --- | --- | --- | --- | --- | --- | --- |
| O=C(c1ccccc1Cl)N(Cc1ccc(OC(F)(F)F)cc1)[C@@H]1COc2nc([N+](=O)[O-])cn2C1 | 5.6 (≈ 2.78 µg/mL) | >50 |  |  |  |  |  |
| O=[N+]([O-])c1cn2c(n1)OC[C@@H](NCc1ccc(OC(F)(F)F)cc1OCc1ccccc1)C2 | 0.24 (≈ 0.111 µg/mL) | 7.5 |  |  |  |  |  |
| COc1cc(CN[C@@H]2COc3nc([N+](=O)[O-])cn3C2)ccc1OC(F)(F)F | 0.07 (≈ 0.0272 µg/mL) | 2.1 |  |  |  |  |  |
| O=[N+]([O-])c1cn2c(n1)OC[C@@H](NCc1ccc(OC(F)(F)F)c(N3CCOCC3)c1)C2 | 0.15 (≈ 0.0665 µg/mL) | 7 |  |  |  |  |  |
| CN1CCN(c2cc(CN[C@@H]3COc4nc([N+](=O)[O-])cn4C3)ccc2OC(F)(F)F)CC1 | 0.17 (≈ 0.0776 µg/mL) | 7.8 |  |  |  |  |  |
| O=[N+]([O-])c1cn2c(n1)OC[C@@H](NCc1ccc(OC(F)(F)F)cc1)C2 | 0.36 (≈ 0.129 µg/mL) | 14 |  |  |  |  |  |
| COc1cc(OC(F)(F)F)ccc1CN[C@@H]1COc2nc([N+](=O)[O-])cn2C1 | 0.23 (≈ 0.0893 µg/mL) | 5.2 |  |  |  |  |  |
| O=[N+]([O-])c1cn2c(n1)OC[C@@H](OCc1ccc(OC(F)(F)F)c(O)c1)C2 | 0.14 (≈ 0.0525 µg/mL) | 8.3 |  |  |  |  |  |
| O=[N+]([O-])c1cn2c(n1)OC[C@@H](NCc1ccc(OC(F)(F)F)cc1O)C2 | 0.09 (≈ 0.0337 µg/mL) | 4.4 | 25 (≈ 66.8 µM) | 96.9 | 14.3 |  |  |
| O=C(c1ccccc1)N(Cc1ccc(OC(F)(F)F)cc1)[C@@H]1COc2nc([N+](=O)[O-])cn2C1 | 8.8 (≈ 4.07 µg/mL) | >50 |  |  |  |  |  |
| O=[N+]([O-])c1cn2c(n1)OC[C@@H](NC(CO)c1ccc(OC(F)(F)F)cc1)C2 (mixture of isomers) | 0.3 | 11 |  |  |  |  |  |
| O=[N+]([O-])c1cn2c(n1)OC[C@@H](NCc1ccc(OC(F)(F)F)cc1Oc1ccccc1)C2 | 0.06 (≈ 0.027 µg/mL) | 4.4 | 3 (≈ 6.66 µM) | 216.6 | 6.4 |  |  |
| O=[N+]([O-])c1cn2c(n1)OC[C@@H](NCc1ccc(OC(F)(F)F)cc1Cl)C2 | 0.13 (≈ 0.0511 µg/mL) | 2.1 | 30 (≈ 76.4 µM) | 69.7 | 19.9 |  |  |
| CN(Cc1ccc(OC(F)(F)F)cc1)[C@@H]1COc2nc([N+](=O)[O-])cn2C1 | 0.15 (≈ 0.0558 µg/mL) | 2.5 | 10 (≈ 26.9 µM) | 124.9 | 11 |  |  |
| CCCC(N[C@@H]1COc2nc([N+](=O)[O-])cn2C1)c1ccc(OC(F)(F)F)cc1 (mixture of isomers) | 0.27 | 3.8 |  |  |  |  |  |
| CC(C)N(Cc1ccc(OC(F)(F)F)cc1)[C@@H]1COc2nc([N+](=O)[O-])cn2C1 | 0.34 (≈ 0.136 µg/mL) | 11 | < 2 | 433 | 3.2 |  |  |
| O=[N+]([O-])c1cn2c(n1)OC[C@@H](NCc1ccc(OC(F)(F)F)cc1N1CCOCC1)C2 | 0.15 (≈ 0.0665 µg/mL) | 10 |  |  |  |  |  |
| O=[N+]([O-])c1cn2c(n1)OC[C@@H](NCc1ccc(OC(F)(F)F)c(F)c1)C2 | 0.12 (≈ 0.0452 µg/mL) | 4.2 |  | 58.7 | 23.6 |  |  |
| COc1cc(CO[C@@H]2COc3nc([N+](=O)[O-])cn3C2)ccc1OC(F)(F)F | 0.13 (≈ 0.0506 µg/mL) | 4.2 |  |  |  |  |  |
| O=[N+]([O-])c1cn2c(n1)OC[C@@H](NC(CCO)c1ccc(OC(F)(F)F)cc1)C2 (mixture of isomers) | 0.13 | 23 |  |  |  |  |  |
| O=[N+]([O-])c1cn2c(n1)OC[C@@H](NCc1ccc(OC(F)(F)F)c(Oc3ccccc3)c1)C2 | 0.14 (≈ 0.0631 µg/mL) | 3.9 |  | 149 | 9.3 |  | < 2 |

From ChEMBL document CHEMBL1821556, “Structure-activity relationships of antitubercular nitroimidazoles. 3. Exploration of the linker and lipophilic tail of ((s)-2-nitro-6,7-dihydro-5H-imidazo[2,1-b][1,3]oxazin-6-yl)-(4-trifluoromethoxybenzyl)amine (6-amino PA-824)” (J Med Chem, 2011)
